Experimental data from ChEMBL document CHEMBL4261491, “Synthesis and synergistic antifungal effects of monoketone derivatives of curcumin against fluconazole-resistant Candida spp” (Medchemcomm, 2017).
Converted amounts (≈) assume the structure as drawn.

Assays:
Pichia kudriavzevii [1] = assay: Antifungal activity against fluconazole-resistant Candida krusei clinical isolate 2159 in presence of 8 ug/ml fluconazole by broth microdilution method; format: functional; conditions: for MIC80: Pichia kudriavzevii, isolate 2159
Method in brief: (§1)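 Broth microdilution per CLSI/NCCLS M27-A2 against FLC-resistant clinical isolates. MIC80 read for each compound alone and with fluconazole at 8.0 μg ml–1. C. albicans ATCC 90028 served as quality control. Curcumin was the positive control.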

Candida albicans [2] = assay: Antifungal activity against fluconazole-resistant Candida albicans clinical isolate 103 in presence of 8 ug/ml fluconazole by broth microdilution method; format: functional; conditions: for MIC80: Candida albicans, isolate 103; method in brief: as §1
Pichia kudriavzevii [3] = assay: Antifungal activity against fluconazole-resistant Candida krusei clinical isolate 2159 by broth microdilution method; format: functional; method in brief: as §1
Candida tropicalis [4] = assay: Antifungal activity against fluconazole-resistant Candida tropicalis clinical isolate 087 in presence of 8 ug/ml fluconazole by broth microdilution method; format: functional; conditions: for MIC80: Candida tropicalis, isolate 087; method in brief: as §1
Candida albicans [5] = assay: Antifungal activity against fluconazole-resistant Candida albicans clinical isolate 103 by broth microdilution method; format: functional; method in brief: as §1
Candida tropicalis [6] = assay: Antifungal activity against fluconazole-resistant Candida tropicalis clinical isolate 087 by broth microdilution method; format: functional; method in brief: as §1
[7] = Cytotoxicity against HUVEC assessed as cell viability at 32 ug/ml after 24 hrs by MTT assay relative to control; format: cell-based; conditions: human, HUVEC cells; read-out: Activity
Method in brief: (§2)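 HUVECs grown in DMEM with 10% FCS and 100 μg ml–1 streptomycin, 5% CO2, 37 °C. Cells exposed to compounds at 16 and 32 μg ml–1 for 24 h, then incubated with MTT solution (5 mg ml–1) for 3 h. Optical density read at 570 nm. Viability expressed as percentage relative to drug-free control.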

[8] = Cytotoxicity against HUVEC assessed as cell viability at 16 ug/ml after 24 hrs by MTT assay relative to control; format: cell-based; conditions: human, HUVEC cells; read-out: Activity; method in brief: as §2

| Structure (SMILES) | fractional inhibitory concentration index (FICI) (Pichia kudriavzevii [1]) | MIC80 (Pichia kudriavzevii [1]) [µg/mL] | fractional inhibitory concentration index (FICI) (Candida albicans [2]) | MIC80 (Candida albicans [2]) [µg/mL] | MIC80 (Pichia kudriavzevii [3]) [µg/mL] | fractional inhibitory concentration index (FICI) (Candida tropicalis [4]) | MIC80 (Candida tropicalis [4]) [µg/mL] | MIC80 (Candida albicans [5]) [µg/mL] | MIC80 (Candida tropicalis [6]) [µg/mL] | viability at 24 h, 32 ug/ml [7] [%] | viability at 24 h, 16 ug/ml [8] [%] |
| --- | --- | --- | --- | --- | --- | --- | --- | --- | --- | --- | --- |
| CN(C)c1ccc(/C=C/C(=O)/C=C/c2ccc(N(C)C)cc2)cc1 | >1.06 | > 64 | >1.06 | > 64 | > 64 | 0.563 | 32 | > 64 | > 64 |  |  |
| COc1ccc(/C=C2\CC/C(=C\c3ccc(OC)c(OC)c3)C2=O)cc1OC | >1.06 | > 64 | >1.06 | > 64 | > 64 | 0.313 | 16 | > 64 | > 64 |  |  |
| O=C(/C=C/c1cccs1)/C=C/c1cccs1 | >1.06 | > 64 | 0.188 | 8 | > 64 | >1.06 | > 64 | > 64 | > 64 | 49 | 84 |
| O=C(/C=C/c1ccc(Br)cc1)/C=C/c1ccc(Br)cc1 | >1.06 | > 64 | >1.06 | > 64 | > 64 | 0.563 | 32 | > 64 | > 64 |  |  |
| COc1ccc(/C=C/C(=O)/C=C/c2ccc(OC)cc2)cc1 | >1.06 | > 64 | >1.06 | > 64 | > 64 | >1.06 | > 64 | > 64 | > 64 |  |  |
| COc1ccc(/C=C/C(=O)/C=C/c2ccc(OC)c(O)c2)cc1O | >1.06 | > 64 | 0.563 | 32 | > 64 | 0.188 | 8 | > 64 | > 64 |  |  |
| O=C(/C=C/c1c(Cl)cccc1Cl)/C=C/c1c(Cl)cccc1Cl | >1.06 | > 64 | >1.06 | > 64 | > 64 | >1.06 | > 64 | > 64 | > 64 |  |  |
| CN(C)c1ccc(/C=C2\CC/C(=C\c3ccc(N(C)C)cc3)C2=O)cc1 | >1.06 | > 64 | >1.06 | > 64 | > 64 | 1.06 | 64 | > 64 | > 64 |  |  |
| O=C1/C(=C/c2ccc(CO)o2)CC/C1=C\c1ccc(CO)o1 | >1.06 | > 64 | >1.06 | > 64 | > 64 | 0.125 | 4 | > 64 | > 64 | 57 | 68 |
| O=C(/C=C/c1ccc(Cl)cc1)/C=C/c1ccc(Cl)cc1 | >1.06 | > 64 | >1.06 | > 64 | > 64 | 0.313 | 16 | > 64 | > 64 |  |  |
| O=C(/C=C/c1ccc(Cl)c(Cl)c1)/C=C/c1ccc(Cl)c(Cl)c1 | >1.06 | > 64 | >1.06 | > 64 | > 64 | >1.06 | > 64 | > 64 | > 64 |  |  |
| O=C(/C=C/c1ccco1)/C=C/c1ccco1 | >1.06 | > 64 | >1.06 | > 64 | > 64 | 0.313 | 16 | > 64 | > 64 |  |  |
| O=C(/C=C(O)/C=C/c1ccc(O)c(O)c1)/C=C/c1ccc(O)c(O)c1 | 0.563 | 2 | 0.125 | 4 | 4 (≈ 11.8 µM) | 0.125 | 4 | 64 (≈ 188 µM) | 64 (≈ 188 µM) |  |  |
| O=C1/C(=C/c2ccc3c(c2)OCO3)CC/C1=C\c1ccc2c(c1)OCO2 | >1.06 | > 64 | >1.06 | > 64 | > 64 | 1.06 | 64 | > 64 | > 64 |  |  |
| O=C(/C=C/c1ccc(O)cc1)/C=C/c1ccc(O)cc1 | >1.06 | > 64 | >1.06 | > 64 | > 64 | 0.188 | 8 | > 64 | > 64 | 75 | 87 |
| O=C1/C(=C/c2ccc(O)cc2)CC/C1=C\c1ccc(O)cc1 | >1.06 | > 64 | >1.06 | > 64 | > 64 | 0.188 | 8 | > 64 | > 64 | 60 | 69 |
| COc1cccc(/C=C2\CC/C(=C\c3cccc(OC)c3OC)C2=O)c1OC | >1.06 | > 64 | >1.06 | > 64 | > 64 | >1.06 | > 64 | > 64 | > 64 |  |  |
| COc1cc(/C=C/C(=O)CC(=O)/C=C/c2ccc(O)c(OC)c2)ccc1O [CURCUMIN] | 0.188 | 8 | 0.188 | 8 |  | 0.188 | 8 |  |  | 22 | 80 |
| O=C1/C(=C/c2ccco2)CC/C1=C\c1ccco1 | >1.06 | > 64 | >1.06 | > 64 | > 64 | 0.188 | 8 | > 64 | > 64 | 69 | 86 |
| COc1ccc(/C=C/C(=O)/C=C/c2ccc(OC)c(OC)c2)cc1OC | >1.06 | > 64 | >1.06 | > 64 | > 64 | 0.125 | 4 | > 64 | > 64 | 55 | 67 |
| O=C(/C=C/c1ccc2c(c1)OCO2)/C=C/c1ccc2c(c1)OCO2 | 0.094 | 2 | 0.563 | 32 | > 64 | 0.313 | 16 | > 64 | > 64 | 71 | 88 |
| O=C(/C=C/c1ccc(F)cc1)/C=C/c1ccc(F)cc1 | >1.06 | > 64 | >1.06 | > 64 | > 64 | 0.188 | 8 | > 64 | > 64 | 43 | 64 |
| COc1ccc(/C=C2\CC/C(=C\c3ccc(OC)cc3)C2=O)cc1 | >1.06 | > 64 | >1.06 | > 64 | > 64 | 1.06 | 64 | > 64 | > 64 |  |  |
| O=C(/C=C/c1ccc(Cl)cc1Cl)/C=C/c1ccc(Cl)cc1Cl | >1.06 | > 64 | >1.06 | > 64 | > 64 | 0.313 | 16 | > 64 | > 64 |  |  |
